Data as given in ChEMBL document CHEMBL1136404, “Synthesis and biological evaluation of new UDP-GalNAc analogues for the study of polypeptide-alpha-GalNAc-transferases” (Bioorg Med Chem Lett, 2003).

Assays:
[1] = Inhibitory activity against GalNAc transferase 1 at a concentration of 200 uM
Outline: (§1)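 Bovine ppGalNAc-T1 (EC 2.4.1.41), secreted 6His-tagged protein from baculovirus-infected insect cells, Ni-NTA purified (0.5 U/mg). Stopped with ice-cold water; glycopeptide recovered on C18 cartridge, eluted with methanol, scintillation counted. Inhibition reported as relative %.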

[2] = Inhibitory activity against GalNAc transferase 1 at a concentration of 1000 uM; outline: as §1
[3] = Inhibitory activity against GalNAc transferase 1 at a concentration of 20 uM; outline: as §1

Row | Compound | inhibition [1] [%] | inhibition [2] [%] | inhibition [3] [%]
1 | CC(=O)N[C@@H]1[C@H](OP(=O)(O)OP(=O)(O)OC[C@H]2O[C@@H](n3ccc(=O)[nH]c3=O)[C@H](O)[C@@H]2O)O[C@@H](CO)[C@H](O)[C@H]1O | 39 | 79 | 0
2 | COC1C(O)C(CO)OC(OP(=O)(O)OP(=O)(O)OC[C@H]2OC(n3ccc(=O)[nH]c3=O)[C@H](O)[C@@H]2O)C1NC(C)=O (some centres not stated) | 30 | 74 | 0
3 | COC1C(CO)OC(OP(=O)(O)OP(=O)(O)OC[C@H]2OC(n3ccc(=O)[nH]c3=O)[C@H](O)[C@@H]2O)C(NC(C)=O)C1O (some centres not stated) | 7 | 72 | 0
4 | COCC1OC(OP(=O)(O)OP(=O)(O)OC[C@H]2OC(n3ccc(=O)[nH]c3=O)[C@H](O)[C@@H]2O)C(NC(C)=O)C(O)C1O (some centres not stated) | 17 | 76 | 0
